Experiments:
[1] = test system: MS2 coat protein; test: apparent Kd, MS2 coat protein; higher = weaker binding; RNA-MaP array
How it was run: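 Designed RNAs were produced on an Illumina sequencing chip by transcription of sequenced DNA templates. Binding to fluorescently labeled MS2 coat protein (1.5 nM to 3 μM) was measured at room temperature with or without input ligand. The apparent Kd is the median of per-cluster binding-curve fits. Designs were excluded when measured on fewer than 10 clusters.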

[2] = test system: MS2 coat protein; test: apparent Kd, MS2 coat protein; higher = weaker binding; RNA-MaP array; FMN 200 µM where present
How it was run: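 The apparent Kd comes from binding curves fitted cluster by cluster, filtered, and summarised as a median. Those curves followed SNAP-549-labelled MS2 coat protein from 0.7 or 1.5 nM, doubling to 3 µM, on Illumina sequencing-chip clusters where stalled E. coli RNA polymerase had transcribed the designs, without and then with constant ligand. The buffer was 100 mM Tris-HCl pH 7.5, 80 mM KCl, 4 mM MgCl2, BSA, DTT, yeast tRNA and Tween-20, and green signal was normalised to red-channel RNA signal and control-cluster median Fmax.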

[3] = designed as: ON switch for flavin mononucleotide, no ligand
[4] = ligand present: flavin mononucleotide, designed as: ON switch for flavin mononucleotide
[5] = designed as: OFF switch for flavin mononucleotide, no ligand
[6] = ligand present: flavin mononucleotide, designed as: OFF switch for flavin mononucleotide

## AUGUAGCCGUCGACUGUACCUUAUGCCGAUACCAGCUACCCGUGAAGCCCUUGGCAGCGGGAAACAUGAGGAUCACCCAUGUCAG
[1]; designed as: OFF switch for theophylline, no ligand
  apparent Kd: 23.9 nM
[1]; ligand present: theophylline, designed as: OFF switch for theophylline
  apparent Kd: 41.3 nM

## ACAGCACAUGAGGAUCACCCAUGUCGACAUGUAUUAGGAUAUGAUCCGCGCUAGACACCAUCAGAAGGAAUACCGA
[1]; [3]
  apparent Kd: 43 nM
[1]; [4]
  apparent Kd: 23.7 nM

## CGAGAAUAUACAGGAUAUGGCGGAACCCAUUACAUGAGGAUCACCCAUGUACCAUGGAAAAGAGUCCAGAAGGGUAGAAUCAAA
[1]; [3]
  apparent Kd: 8.1 nM
[1]; [4]
  apparent Kd: 6.19 nM

## AUGGGUACCACAGGAUAUUAGUAACACAUGAGGAUCACCCAUGUUUUACCGCUUGAAGCUUAGACUAAGAAGGGUGGCUUAGAA
[1]; [3]
  apparent Kd: 55.1 nM
[1]; [4]
  apparent Kd: 23.9 nM

## AAAGAAAGAGUGAGGAUAUGAUAUAAACAAAAGUAACAGAAGGCACAUGAGGAUCACCCAUGUGACUAUAGAAU
[1]; [5]
  apparent Kd: 6.08 nM
[1]; [6]
  apparent Kd: 5.62 nM

## CUAAGAGUUACGGCCGCCACUAGUUGGGAUCCGCCCGUAAAAUCACAUGAGGAUCACCCAUGUCCUAGGACCGGGUAAUCGCAUU
[1]; designed as: ON switch for tryptophan, no ligand
  apparent Kd: 265 nM
[1]; ligand present: tryptophan, designed as: ON switch for tryptophan
  apparent Kd: 142 nM

## GUACCUCCCAAAGGAUAUGGACCGCAGACAUGAGGAUCACCCAUGUAGGACGCACUGUUUGCGCGCCAGAAGGUUGUUAAUCGC
[1]; [5]
  apparent Kd: 98.5 nM
[1]; [6]
  apparent Kd: 73.2 nM

## UAGAGGACGGGAGGAUAUUCAGGUACAUCAGCCGAAGGCACACAUGAGGAUCACCCAUGUGGGUCGAAGAAGGCCCAGUUGACG
[1]; [3]
  apparent Kd: 5.37 nM
[1]; [4]
  apparent Kd: 4.67 nM

## AAUGGGCGAGUAGAGCAUAAUUUCCACUCCCGAGGACCGGUACGGCCGCCACUCGUUCGCUCACAUGAGGAUCACCCAUGUGGUC
[1]; designed as: OFF switch for tryptophan, no ligand
  apparent Kd: 32.3 nM
[1]; ligand present: tryptophan, designed as: OFF switch for tryptophan
  apparent Kd: 57.2 nM

## ACGUUGCAGCAAGGAUAUUCGAGACUACUAGAAGAAGAAGGUGCCGUGCUCUUCACAUGAGGAUCACCCAUGUGGCGUUAAUUU
[1]; [5]
  apparent Kd: 9.11 nM
[1]; [6]
  apparent Kd: 8.35 nM

## UUGGUUGGGAAAACGAUUUGCACAUGAGGAUCACCCAUGUCGAAGGAUAUGUGGCGCUGUUUGCGACAGAAGGUCGACCUCGCC
[1]; [3]
  apparent Kd: 15.5 nM
[1]; [4]
  apparent Kd: 14.9 nM

## AAUGAGGCCUCUCAACAUGAGGAUCACCCAUGUAACGGAACAAAGGAUAUGGUCCAACUACUAACCCAGAAGGUUGUGACAGAA
[1]; [3]
  apparent Kd: 49.1 nM
[1]; [4]
  apparent Kd: 40.6 nM

## AGUCAAAAUUAGAAGGAGCGUUGACCCUGUUAGCUAGGAUAUAAUUCAUGCGAACAUGAGGAUCACCCAUGUAGACGUACCAAC
[1]; [3]
  apparent Kd: 86.5 nM
[1]; [4]
  apparent Kd: 44.9 nM

## CUGUGCGAACAGAAGGUGGCGUGUUAUCGGGACCAAGGAUAUGUUUACUAUUGUGACAAUUCACAUGAGGAUCACCCAUGUACA
[1]; [5]
  apparent Kd: 21.7 nM
[1]; [6]
  apparent Kd: 15.3 nM

## CCCGUGUGUUAAGGAUAUGGCAGGCGCGUUGAACCAGAAGGUAGCACAUGAGGAUCACCCAUGUGAAUGCUCACGACUCGAGCA
[2]; [5]
  apparent Kd: 40.1 nM
[2]; [6]
  apparent Kd: 23.6 nM

## UUAUACGUUGAGGAUAUGCGAAUAAGUAUAGUUGCAGAAGGCGAUACAUGAGGAUCACCCAUGUUCAUGGACAU
[2]; [5]
  apparent Kd: 126 nM
[2]; [6]
  apparent Kd: 180 nM

## GGAGCUCACAUUAACAUGAGGAUCACCCAUGUCUCUUGACAUGAGGAUAUGGAUCCUAAUUGGAUCCAGAAGGCAUGGAGCUCC
[2]; [3]
  apparent Kd: 1650 nM
[2]; [4]
  apparent Kd: 108 nM

## GUGGUGCGUAUACGUGGAUGUACAUGAGGAUCACCCAUGUAAGAGGAUAUGCGGAUACUAGCUCAGCAGAAGGCUUACAAAUGA
[2]; [5]
  apparent Kd: 23.1 nM
[2]; [6]
  apparent Kd: 92.1 nM

## CUUUAGUGAGGAUAUGUGGCUUCGAUCGUGAGAUCGAGGCUACAGAAGGCACAUGAGGAUCACCCAUGUUCCUA
[2]; [5]
  apparent Kd: 16.6 nM
[2]; [6]
  apparent Kd: 59.4 nM

## CGCUCAAUUCUUUAGGUUAGAAUCAGAAGGCGUAACAUGAGGAUCACCCAUGUAUAGAAGUGUAACGAGGAUAUGAAUUGAGCG
[2]; [5]
  apparent Kd: 8.86 nM
[2]; [6]
  apparent Kd: 8.25 nM
